# Measured values of several laboratories.
# Protocols differ between the studies behind these lines.
# Target: Tyrosine-protein kinase Yes (YES1, Homo sapiens, UniProt P07947)
SMILES,observed,mode,technique,tested at,measurement,value
C=CC(=O)N1CCC[C@@H](n2nc(-c3ccc(Oc4ccccc4)cc3)c3c(N)ncnc32)C1,enzyme activity,inhibitor,,1 µM,inhibition,97%
CN1CCN(C(=O)c2ccc(NC(=O)Nc3ccc(N(C)c4ccnc(Nc5ccc(CS(C)(=O)=O)cc5)n4)cc3)cc2)CC1,binding,,competition with immobilised ligand,1 µM,remaining binding,96%
CCCCC(=O)Nc1ccc(-c2ccc3ncn(CCC)c(=O)c3c2)cn1,binding,,competition with immobilised ligand,0.5 µM,remaining binding,100%
Cc1ccc(NC(=O)c2ccnc(C(F)(F)F)c2)cc1-c1cc(OCCO)nc(N2CCOCC2)c1,binding,,competition with immobilised ligand,1 µM,remaining binding,87%
COc1ccc2oc(-c3ccc4nc(N)oc4c3)c/c(=N\c3ccccc3NC(=O)CCN)c2c1,binding,,,1 µM,remaining binding,101%
C1=C/COCc2cc(ccc2OCCN2CCCC2)Nc2nccc(n2)-c2cccc(c2)COC/1,binding,,,0.1 µM,remaining binding,71%
CO[C@@H]1[C@H](N(C)C(=O)c2ccccc2)C[C@H]2O[C@]1(C)n1c3ccccc3c3c4c(c5c6ccccc6n2c5c31)C(=O)NC4,enzyme activity,inhibitor,,1 µM,inhibition,39%
Cc1cc(O)c(-c2ccc([C@@H](C)CN(C)C)cc2)c2c1[nH]c(=O)c1sccc12,enzyme activity,inhibitor,,0.1 µM,inhibition,10.3%
